For orientation: viability means a read-out of living cells in per cent, often relative to untreated cells. In general, inhibition refers to the drop in the measured response relative to a control, in per cent.

Test [1] can be described thus: reducers of endogenous Her2 protein level, primary screen, SKBR3 breast tumor cells, AlphaScreen, ATP viability (AID 461).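 On Her2 level: lower value means less Her2 protein in the cells.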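 On viability: percent of carrier control wells set as 100% viability.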 Conditions: 18-24 h, measured here: SKBR3 viability, ATP luminescence, at 10 µM.
Test [2] deals with Receptor tyrosine-protein kinase erbB-2 (Homo sapiens) (UniProt P04626). Described as above. The conditions noted are these: 18-24 h, at 10 µM, stronger effect = lower value.
Receptor tyrosine-protein kinase erbB-2 (Homo sapiens), sequence (P04626 whole entry, looked up): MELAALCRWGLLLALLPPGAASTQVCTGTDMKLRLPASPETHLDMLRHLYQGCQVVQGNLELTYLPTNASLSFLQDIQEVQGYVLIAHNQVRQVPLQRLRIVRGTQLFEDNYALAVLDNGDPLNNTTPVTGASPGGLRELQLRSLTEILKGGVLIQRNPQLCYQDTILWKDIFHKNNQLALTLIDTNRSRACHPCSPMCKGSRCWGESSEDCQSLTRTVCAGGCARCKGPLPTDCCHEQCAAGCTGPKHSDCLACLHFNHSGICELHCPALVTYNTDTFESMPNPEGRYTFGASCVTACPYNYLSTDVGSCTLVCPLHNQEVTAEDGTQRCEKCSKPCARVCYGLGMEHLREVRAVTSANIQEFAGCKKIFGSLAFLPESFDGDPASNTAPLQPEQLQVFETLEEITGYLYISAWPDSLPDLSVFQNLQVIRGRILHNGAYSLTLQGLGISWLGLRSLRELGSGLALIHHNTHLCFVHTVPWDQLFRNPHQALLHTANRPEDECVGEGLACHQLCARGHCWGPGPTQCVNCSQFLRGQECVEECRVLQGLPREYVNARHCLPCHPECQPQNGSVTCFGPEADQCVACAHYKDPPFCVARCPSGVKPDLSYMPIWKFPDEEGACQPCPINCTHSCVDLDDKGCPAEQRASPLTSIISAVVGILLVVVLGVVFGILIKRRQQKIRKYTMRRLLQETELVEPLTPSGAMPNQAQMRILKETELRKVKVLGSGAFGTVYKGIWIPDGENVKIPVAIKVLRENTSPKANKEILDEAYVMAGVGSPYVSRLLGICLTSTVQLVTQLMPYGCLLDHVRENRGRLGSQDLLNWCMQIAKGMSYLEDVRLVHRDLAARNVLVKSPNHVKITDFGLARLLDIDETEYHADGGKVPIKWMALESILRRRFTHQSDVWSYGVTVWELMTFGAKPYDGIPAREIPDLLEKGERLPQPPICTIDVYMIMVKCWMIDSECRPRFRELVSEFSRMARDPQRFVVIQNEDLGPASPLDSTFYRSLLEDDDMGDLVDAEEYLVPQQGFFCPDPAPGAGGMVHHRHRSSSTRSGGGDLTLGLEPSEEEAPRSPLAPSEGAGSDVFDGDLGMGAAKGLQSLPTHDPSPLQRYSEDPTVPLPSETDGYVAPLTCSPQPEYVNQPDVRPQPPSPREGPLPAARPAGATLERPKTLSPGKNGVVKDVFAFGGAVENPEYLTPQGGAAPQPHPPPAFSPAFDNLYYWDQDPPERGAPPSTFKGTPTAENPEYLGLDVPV
A short description of test [3]: SK-BR-3 cell growth inhibitors, pilot screen, 24 h, human (AID 572;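 active means viability at or below 10% of carrier control in both of two separate runs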;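 further: compound exposure lasted between 18 and 24 h rather than exactly 24 h; 100% = carrier-treated control wells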). Conditions: SK-BR-3 viability, CellTiter-Glo luminescence, at 10 µM, stronger effect = lower value. A general note: Cellular ATP, detected with luciferase, serves as a proxy for viable cell number.
A short description of test [4]: HUVEC growth inhibition – cell-based, human, primary screen (AID 575;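 active means viability at or below 30% in both replicate assays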;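 further: 100% = median of untreated cell wells with 0.1% DMSO on each plate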). Conditions: HUVEC proliferation, CellTiter-Glo luminescence, 72 h; at 10 µM; stronger effect = lower value. The gist of the method: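 system = HUVEC primary cells | amount = 1250 cells/well | buffer or medium = supplemented EBM, 2% fetal bovine serum | dosing = single-point 10 µM, DMSO 0.1% final | times = 72 h compound incubation | detection = CTG luminescence | read-out = % viability relative to median vehicle-well signal on each plate | control set = vehicle and MePR control wells | format = collagen-coated 384-well format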

A short description of test [5]: growth inhibitors of H69AR lung tumor, primary screen, human, duplicate replicates (AID 580;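 active means viability at or under a set limit in both replicates, limit being median viability minus 3 SD, cut at about 48% in these data, passing the limit was not always enough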;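 further: 100% = mean luminescence of untreated wells and 0% = no signal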). Conditions: H69AR lung tumor cells viability, ATP luminescence, 72 h; at 10 µM; stronger effect = lower value.
The nature of test [6]: reversal of MRP1-mediated doxorubicin resistance, pilot screen, H69AR cells, doxorubicin co-treatment (AID 601;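 active means viability loss from added drug above about 55%, and viability with drug at most 40%, in both replicates, limit read from the data, passing the limit was not always enough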). Conditions: CellTiter-Glo, 72 h, at 10 µM; for differential viability (reversal): stronger effect = higher value.
Test [7] can be described thus: 384-well plate pilot, post-Golgi transport modulator project, inhibition of yeast transport mutant growth (AID 636; in the data active means inhibition above about 31%). Conditions: absorbance 615 nm, about 18 h, stronger effect = higher value.
Test [8] can be described thus: growth suppression of yeast trafficking mutant, preliminary HTS, modulators of trafficking downstream of Golgi apparatus project, 1536-format plate, OD 615 nm (AID 637; in the data active means inhibition above about 30%). The conditions noted are these: yeast transport mutant growth, absorbance 615 nm, 18 h; stronger effect = higher value.
Where [9] appears, read: H69AR cells + 2 uM doxorubicin, measured here: viability with 2 uM doxorubicin, stronger effect = lower value.
The mark [10] stands for this setting: H69AR cells, compound alone cytotoxicity.

Structures are written as SMILES. The source made the active and inactive calls.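 How the source made its calls, unless noted: active means Her2 level under about 52% in both replicate screens, with viability over 70% of control (limit read from the data); inconclusive means Her2 under the limit in one screen only, or viability under 70%; inactive means Her2 level above the set limit.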

Consider `CCOc1ccccc1NC(=O)N1C2CCCC1CC(NC(=O)C1CC1)C2` (stereo not given), for which the viability in test [1] was 102%; in test [3], 102% (inactive); in test [4], 107% (inactive); in test [5], 96.8% (inactive); in test [6] (setting [9]) it was 90%; in test [6] (setting [10]), 96.8%. In addition, the Her2 level in test [2] was 95% (inactive). Moreover, the differential viability (reversal) in test [6] (H69AR cells + 2 uM doxorubicin) was 6.77% (inactive). Besides, the inhibition is -6% (inactive) in test [7] and 2.58% (inactive) in test [8].

`CCCCSc1cc(C)nc2ncnn12`: the viability in test [1] is 98.5%; in test [3], 98.5% (inactive); in test [4], 75.2% (inactive); in test [5], 99.7% (inactive); in test [6] (setting [9]) it was 102%; in test [6] (setting [10]) it was 99.7%. Moreover, the Her2 level in test [2] was 131% (inactive). Also, the differential viability (reversal) in test [6] (H69AR cells + 2 uM doxorubicin) was -1.97% (inactive). Moreover, the inhibition is 5.71% (inactive) in test [7] and -0.67% (inactive) in test [8].

Take `O=C(NCc1ccco1)C1CCN(S(=O)(=O)N2CCC3(CC2)OCCO3)CC1`: the viability was 99.5% in test [1]; 99.5% (inactive) in test [3]; 118% (inactive) in test [4]; 100% (inactive) in test [5]; 85.8% in test [6] (setting [9]); 100% in test [6] (setting [10]). Further, the Her2 level in test [2] was 92% (inactive). For the same molecule, the differential viability (reversal) in test [6] (H69AR cells + 2 uM doxorubicin) is 14.2% (inactive). Further, the inhibition in test [7] is -6.89% (inactive); in test [8], -7.17% (inactive).

With `CCOC(=O)c1c(NC(=O)CSc2nnc(-c3cccnc3)o2)sc(C)c1C`, the viability in test [1] is 120%; in test [3] it was 120% (inactive); in test [4] it was 103% (inactive); in test [5] it was 99.1% (inactive); in test [6] (setting [9]) it was 85.1%; in test [6] (setting [10]), 99.1%. Besides, the Her2 level in test [2] was 104% (inactive). Also, the differential viability (reversal) in test [6] (H69AR cells + 2 uM doxorubicin) was 14% (inactive). The inhibition in test [7] was -4.34% (inactive); in test [8] it was -8.73% (inactive).

As for `CC(=O)c1cccc(S(=O)(=O)N2CCC(n3nnc4cc(F)ccc43)CC2)c1`, the viability in test [1] was 88%; in test [3] it was 88% (inactive); in test [4], 92.9% (inactive); in test [5] it was 93.9% (inactive); in test [6] (setting [9]) it was 85.8%; in test [6] (setting [10]), 93.9%. Further, in test [2], the Her2 level is 92.5% (inactive). Further, the differential viability (reversal) in test [6] (H69AR cells + 2 uM doxorubicin) was 8.11% (inactive). The figures for the inhibition in test [7] and in test [8] were -5.14% (inactive) and -2.62% (inactive), respectively.

For the molecule `CCOC(=O)N1CCN(C(=O)CCc2ccc(S(=O)(=O)NCCc3ccccc3)cc2)CC1`, the viability was 89.5% in test [1]; 89.5% (inactive) in test [3]; 87.2% (inactive) in test [4]; 101% (inactive) in test [5]; 83.1% in test [6] (setting [9]); 101% in test [6] (setting [10]). Also, the Her2 level in test [2] is 102% (inactive). Also, the differential viability (reversal) in test [6] (H69AR cells + 2 uM doxorubicin) was 17.6% (inactive). Moreover, the inhibition in test [7] is -0.13% (inactive); in test [8] it was -4% (inactive).

Consider `Cc1cc2ccccn2c1C(=O)c1ccncc1`, for which the viability in test [1] is 114%; in test [3], 114% (inactive); in test [4] it was 106% (inactive); in test [5] it was 87.9% (inactive); in test [6] (setting [9]), 78.8%; in test [6] (setting [10]), 87.9%. In addition, in test [2], the Her2 level was 98% (inactive). Besides, the differential viability (reversal) in test [6] (H69AR cells + 2 uM doxorubicin) is 9.15% (inactive). Moreover, the inhibition in test [7] was -3.77% (inactive); in test [8], 2.22% (inactive).

Turning to `COC(=O)c1ccccc1NC(=O)C1CCCCC1C(=O)O` (stereo not given), the viability in test [1] is 103%; in test [3], 103% (inactive); in test [4], 91% (inactive); in test [5] it was 90.3% (inactive); in test [6] (setting [9]), 91.8%; in test [6] (setting [10]), 90.3%. The Her2 level in test [2] was 116% (inactive). For the same molecule, in test [6] (H69AR cells + 2 uM doxorubicin), the differential viability (reversal) is -1.56% (inactive). In addition, the figures for the inhibition in test [7] and in test [8] were -2.93% (inactive) and -9.52% (inactive), respectively.

Consider `CN(Cc1nc(-c2ccncc2)no1)S(=O)(=O)c1ccccc1`, for which the viability in test [1] is 99.5%; in test [3], 99.5% (inactive); in test [4], 96.3% (inactive); in test [5] it was 95.7% (inactive); in test [6] (setting [9]), 88.7%; in test [6] (setting [10]), 95.7%. In addition, in test [2], the Her2 level was 79% (inactive). The differential viability (reversal) in test [6] (H69AR cells + 2 uM doxorubicin) is 7.03% (inactive). Further, the values for the inhibition in test [7] and in test [8] were -7.57% (inactive) and 0.79% (inactive), respectively.

Regarding `CN(C)S(=O)(=O)NC(c1ccccc1)c1ccccc1`, the viability in test [1] was 93%; in test [3], 93% (inactive); in test [4], 105% (inactive); in test [5], 105% (inactive); in test [6] (setting [9]) it was 88.9%; in test [6] (setting [10]) it was 105%. The Her2 level in test [2] was 97% (inactive). Also, the differential viability (reversal) in test [6] (H69AR cells + 2 uM doxorubicin) is 15.6% (inactive). The values for the inhibition in test [7] and in test [8] were -8% (inactive) and -2.38% (inactive), respectively.

Take `CCCSc1nc2c(cnn2-c2ccc(Cl)cc2)c(=O)[nH]1`: the viability was 106% in test [1]; 106% (inactive) in test [3]; 98.1% (inactive) in test [4]; 79% (inactive) in test [5]; 82.7% in test [6] (setting [9]); 79% in test [6] (setting [10]). In addition, the Her2 level in test [2] was 89.5% (inactive). The differential viability (reversal) in test [6] (H69AR cells + 2 uM doxorubicin) is -3.71% (inactive). The inhibition in test [7] is -6.23% (inactive); in test [8] it was 0.95% (inactive).

As to `Cc1ccc(/C=N/n2nnnc2N)o1`, the viability in test [1] is 93%; in test [3], 93% (inactive); in test [4], 111% (inactive); in test [5], 95.1% (inactive); in test [6] (setting [9]), 84.5%; in test [6] (setting [10]), 95.1%. The Her2 level in test [2] was 88% (inactive). Besides, in test [6] (H69AR cells + 2 uM doxorubicin), the differential viability (reversal) is 10.6% (inactive). Moreover, the inhibition in test [7] was -8.38% (inactive); in test [8] it was -10.5% (inactive).

For the molecule `Cc1cc(=O)n2nc(-c3ccccc3)sc2n1`, the viability in test [1] is 101%; in test [3] it was 101% (inactive); in test [4], 97.2% (inactive); in test [5], 92.3% (inactive); in test [6] (setting [9]) it was 87.8%; in test [6] (setting [10]) it was 92.3%. Further, the Her2 level in test [2] was 92.5% (inactive). Also, the differential viability (reversal) in test [6] (H69AR cells + 2 uM doxorubicin) was 4.42% (inactive). For the same molecule, the inhibition was -3.73% (inactive) in test [7] and 1.11% (inactive) in test [8].

As for `O=C(Cn1cccc1C(=O)c1ccccc1)NCCN1CCOCC1`, the viability in test [1] was 98%; in test [3], 98% (inactive); in test [4], 111% (inactive); in test [5], 90% (inactive); in test [6] (setting [9]), 87.4%; in test [6] (setting [10]), 90%. In test [2], the Her2 level is 89.5% (inactive). Besides, the differential viability (reversal) in test [6] (H69AR cells + 2 uM doxorubicin) is 2.57% (inactive). For the same molecule, the inhibition is -0.79% (inactive) in test [7] and 0.97% (inactive) in test [8].

Turning to `O=C(NC1CCCC1)c1ccc2nc[nH]c2c1`, the viability was 93.5% in test [1]; 93.5% (inactive) in test [3]; 103% (inactive) in test [4]; 91.2% (inactive) in test [5]; 81.7% in test [6] (setting [9]); 91.2% in test [6] (setting [10]). Moreover, in test [2], the Her2 level was 94.5% (inactive). The differential viability (reversal) in test [6] (H69AR cells + 2 uM doxorubicin) is 9.56% (inactive). For the same molecule, the results for the inhibition in test [7] and in test [8] were -6.23% (inactive) and -0.79% (inactive), respectively.

Consider `CCOC(=O)c1ccc(S(=O)(=O)NC2CCCCCCC2)n1C`, for which the viability in test [1] was 113%; in test [3] it was 113% (inactive); in test [4], 86.9% (inactive); in test [5] it was 104% (inactive); in test [6] (setting [9]) it was 107%; in test [6] (setting [10]) it was 104%. Also, in test [2], the Her2 level was 70% (inactive). Moreover, the differential viability (reversal) in test [6] (H69AR cells + 2 uM doxorubicin) is -3.18% (inactive). Also, the inhibition is -1.49% (inactive) in test [7] and 1.11% (inactive) in test [8].

Values taken from PubChem BioAssay.
